One series deals with Histone deacetylase 1 (Homo sapiens, UniProt Q13547). As to the kind of experiment: Inhibition of human recombinant HDAC1 using fluorogenic peptide p53 residues 379-382 (RHKK(Ac)AMC) as residues at 10 uM by fluorescence method. The method, boiled down: (§1)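 Selectivity profile across HDAC isoforms 1–11 at a single concentration of 10 μM, run in duplicate.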
For series [1], the target named is Histone deacetylase 2 (Homo sapiens) (UniProt Q92769). As to the kind of experiment: Inhibition of human recombinant HDAC2 using fluorogenic peptide p53 residues 379-382 (RHKK(Ac)AMC) as residues at 10 uM mins by fluorescence method. In outline: as §1
Sequence of Histone deacetylase 2 (Homo sapiens) (Q92769 whole entry, the tested form may be a part): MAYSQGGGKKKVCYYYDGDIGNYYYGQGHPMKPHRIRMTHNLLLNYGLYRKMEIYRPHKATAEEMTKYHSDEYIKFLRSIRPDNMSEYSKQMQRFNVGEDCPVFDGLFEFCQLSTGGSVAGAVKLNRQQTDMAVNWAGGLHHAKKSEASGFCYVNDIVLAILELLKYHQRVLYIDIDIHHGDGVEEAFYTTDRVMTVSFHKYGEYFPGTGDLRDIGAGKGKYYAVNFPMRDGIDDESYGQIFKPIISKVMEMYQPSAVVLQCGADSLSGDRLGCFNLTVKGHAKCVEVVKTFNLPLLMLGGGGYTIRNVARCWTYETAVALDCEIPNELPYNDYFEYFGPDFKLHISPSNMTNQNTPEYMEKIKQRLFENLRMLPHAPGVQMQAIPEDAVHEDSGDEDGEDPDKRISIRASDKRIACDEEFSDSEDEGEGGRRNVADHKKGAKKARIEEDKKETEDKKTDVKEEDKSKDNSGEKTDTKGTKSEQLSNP
In series [2] the target is Histone deacetylase 3 (Homo sapiens) (UniProt O15379). Briefly: Inhibition of human recombinant HDAC3 using fluorogenic peptide p53 residues 379-382 (RHKK(Ac)AMC) as residues at 10 uM by fluorescence method. In outline:
as §1

In series [3] the target is Histone deacetylase 5 (Homo sapiens) (UniProt Q9UQL6). As to the kind of experiment: Inhibition of human recombinant HDAC5 using fluorogenic trifluoroacetyl lysine as substrate at 10 uM by fluorescence method. In outline: as §1
Sequence of Histone deacetylase 5 (Homo sapiens) (Q9UQL6 whole entry): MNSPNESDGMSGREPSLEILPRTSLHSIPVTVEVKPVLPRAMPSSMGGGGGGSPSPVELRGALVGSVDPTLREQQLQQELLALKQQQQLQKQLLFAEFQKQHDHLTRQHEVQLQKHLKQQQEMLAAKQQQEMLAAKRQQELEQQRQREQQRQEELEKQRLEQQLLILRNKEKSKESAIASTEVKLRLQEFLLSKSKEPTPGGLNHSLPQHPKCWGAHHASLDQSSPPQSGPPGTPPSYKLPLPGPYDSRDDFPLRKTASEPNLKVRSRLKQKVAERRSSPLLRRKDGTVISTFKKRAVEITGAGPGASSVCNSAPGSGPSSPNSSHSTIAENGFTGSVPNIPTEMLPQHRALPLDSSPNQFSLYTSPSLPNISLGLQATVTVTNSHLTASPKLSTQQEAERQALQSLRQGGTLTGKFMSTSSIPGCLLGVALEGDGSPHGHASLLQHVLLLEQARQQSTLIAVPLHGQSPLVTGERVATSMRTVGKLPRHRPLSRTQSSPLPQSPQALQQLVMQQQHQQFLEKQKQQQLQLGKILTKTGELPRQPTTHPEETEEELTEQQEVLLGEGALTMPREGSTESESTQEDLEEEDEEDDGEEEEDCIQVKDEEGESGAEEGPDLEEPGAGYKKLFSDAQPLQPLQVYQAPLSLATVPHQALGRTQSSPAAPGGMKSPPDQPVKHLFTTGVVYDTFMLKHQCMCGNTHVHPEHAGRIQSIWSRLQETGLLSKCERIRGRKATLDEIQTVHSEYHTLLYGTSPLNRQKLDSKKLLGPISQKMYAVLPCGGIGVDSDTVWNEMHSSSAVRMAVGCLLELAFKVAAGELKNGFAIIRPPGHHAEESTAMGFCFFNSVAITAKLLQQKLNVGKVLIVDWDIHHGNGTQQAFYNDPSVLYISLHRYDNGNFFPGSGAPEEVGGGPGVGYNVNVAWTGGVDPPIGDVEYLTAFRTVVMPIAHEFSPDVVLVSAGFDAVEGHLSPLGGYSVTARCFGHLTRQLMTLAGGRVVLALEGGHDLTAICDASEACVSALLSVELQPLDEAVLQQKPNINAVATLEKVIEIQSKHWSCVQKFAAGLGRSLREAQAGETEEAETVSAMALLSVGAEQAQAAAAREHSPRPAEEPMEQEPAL
Series [4] addresses T1, Protein deacetylase HDAC6 (Homo sapiens) (UniProt Q9UBN7).
T1 sequence (whole entry): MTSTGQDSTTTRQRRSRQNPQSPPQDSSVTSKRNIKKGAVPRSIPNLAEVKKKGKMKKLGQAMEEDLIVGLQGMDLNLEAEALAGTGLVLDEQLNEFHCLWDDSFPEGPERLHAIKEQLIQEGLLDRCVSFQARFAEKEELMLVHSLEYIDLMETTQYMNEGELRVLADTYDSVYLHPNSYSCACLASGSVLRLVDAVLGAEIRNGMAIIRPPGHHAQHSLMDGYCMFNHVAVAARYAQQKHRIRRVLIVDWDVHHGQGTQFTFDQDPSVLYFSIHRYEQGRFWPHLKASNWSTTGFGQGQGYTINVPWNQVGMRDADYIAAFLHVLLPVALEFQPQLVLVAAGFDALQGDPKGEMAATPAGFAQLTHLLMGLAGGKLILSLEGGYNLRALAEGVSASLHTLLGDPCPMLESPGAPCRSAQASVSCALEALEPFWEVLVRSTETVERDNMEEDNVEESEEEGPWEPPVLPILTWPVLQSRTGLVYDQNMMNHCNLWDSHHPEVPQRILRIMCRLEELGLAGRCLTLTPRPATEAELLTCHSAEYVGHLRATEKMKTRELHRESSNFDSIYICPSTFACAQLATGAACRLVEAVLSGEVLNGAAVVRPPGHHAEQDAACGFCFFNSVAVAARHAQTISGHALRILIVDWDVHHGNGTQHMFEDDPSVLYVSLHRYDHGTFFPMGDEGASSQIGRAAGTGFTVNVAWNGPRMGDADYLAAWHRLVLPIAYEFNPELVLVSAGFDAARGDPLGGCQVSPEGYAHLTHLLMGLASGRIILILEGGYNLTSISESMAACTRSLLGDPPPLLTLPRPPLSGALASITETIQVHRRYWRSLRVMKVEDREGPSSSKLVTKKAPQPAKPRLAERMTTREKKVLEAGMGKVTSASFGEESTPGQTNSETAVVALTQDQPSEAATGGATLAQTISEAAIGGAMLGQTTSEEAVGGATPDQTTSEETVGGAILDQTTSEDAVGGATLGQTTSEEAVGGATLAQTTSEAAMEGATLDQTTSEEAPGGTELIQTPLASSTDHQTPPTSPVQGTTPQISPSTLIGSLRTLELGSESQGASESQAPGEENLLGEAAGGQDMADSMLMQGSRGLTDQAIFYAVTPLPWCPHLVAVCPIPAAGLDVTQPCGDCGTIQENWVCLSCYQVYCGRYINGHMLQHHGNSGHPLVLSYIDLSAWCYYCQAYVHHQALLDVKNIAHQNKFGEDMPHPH
Briefly: Inhibition of human recombinant HDAC6 using fluorogenic peptide p53 residues 379-382 (RHKK(Ac)AMC) as residues at 10 uM by fluorescence method. In outline:
as §1

In series [5] the target is T2, Histone deacetylase 8 (Homo sapiens) (UniProt Q9BY41).
T2 sequence (whole entry): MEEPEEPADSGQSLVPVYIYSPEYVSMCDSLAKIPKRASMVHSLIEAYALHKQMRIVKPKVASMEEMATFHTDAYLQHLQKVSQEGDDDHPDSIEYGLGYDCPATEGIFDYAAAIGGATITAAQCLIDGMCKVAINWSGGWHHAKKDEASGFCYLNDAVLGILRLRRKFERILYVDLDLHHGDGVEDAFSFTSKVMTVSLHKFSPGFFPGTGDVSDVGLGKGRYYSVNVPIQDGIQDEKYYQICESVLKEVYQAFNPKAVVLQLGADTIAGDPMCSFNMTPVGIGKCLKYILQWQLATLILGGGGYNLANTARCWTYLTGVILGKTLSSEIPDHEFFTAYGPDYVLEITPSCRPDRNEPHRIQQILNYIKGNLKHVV
Briefly: Inhibition of human recombinant HDAC8 using fluorogenic peptide p53 residues 379-382 (RHK(Ac)K(Ac)AMC) as residues at 10 uM by fluorescence method. The method, boiled down: as §1

Series [6] has as its target Histone deacetylase 9 (Homo sapiens) (UniProt Q9UKV0). As to the kind of experiment: Inhibition of human recombinant HDAC9 using fluorogenic trifluoroacetyl lysine as substrate at 10 uM by fluorescence method. The method, boiled down:
as §1

The target in series [7] is T3, Histone deacetylase 11 (Homo sapiens) (UniProt Q96DB2).
T3 sequence (whole entry): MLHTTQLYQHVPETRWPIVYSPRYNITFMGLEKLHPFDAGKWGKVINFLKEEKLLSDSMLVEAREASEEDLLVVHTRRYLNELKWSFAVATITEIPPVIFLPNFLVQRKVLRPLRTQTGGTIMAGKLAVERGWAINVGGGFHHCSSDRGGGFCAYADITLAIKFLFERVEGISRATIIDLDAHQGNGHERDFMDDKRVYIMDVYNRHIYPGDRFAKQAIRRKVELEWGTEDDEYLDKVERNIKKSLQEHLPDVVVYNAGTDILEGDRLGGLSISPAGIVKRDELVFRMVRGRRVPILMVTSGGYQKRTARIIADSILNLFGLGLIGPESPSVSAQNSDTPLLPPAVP
As to the kind of experiment: Inhibition of human recombinant HDAC11 using fluorogenic trifluoroacetyl lysine as substrate at 10 uM by fluorescence method. The method, boiled down: as §1

A short description of series [8]: Permeability of the compound at pH 7.4 PBS buffer at 100 uM measured upto 6 hrs by PAMPA-BBB assay.
The species entered for the next series is Rattus norvegicus. As to the kind of experiment: Neuroprotective activity against low serum/K+ deprivation-induced toxicity in rat CGN cells assessed as increase in cell viability at 5 to 25 uM pre-treated for 6 hrs followed by 24 hrs co-treatment with serum/K+ starvation and measured after 24 hrs by MTT assay. The format is functional, cell-based. In outline:
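Primary rat cerebellar granule neurons were pretreated for 6 h, then cotreated for 24 h under low-serum and K+ deprivation to induce death. Viability was compared with control and deprivation-only conditions, with tacrine as reference compound.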
A general note: Tetrazolium assays rely on reduction of a dye to a coloured formazan, in cell work by metabolically active cells.

Series [9] addresses Histone deacetylase (Mus musculus) (UniProt Q8VH37+Q9Z2V6+Q9Z2V5+O09106+Q8C2B3+P70288+O88895+Q91WA3+Q99N13+Q6NZM9+Q6P3E7). The conditions noted are these: at 5 to 25 µM.

Calls of active or inactive are those of the source. No cut-off for these calls is given here.

Sequence of Histone deacetylase 3 (Homo sapiens) (O15379 whole entry, the tested form may be a part): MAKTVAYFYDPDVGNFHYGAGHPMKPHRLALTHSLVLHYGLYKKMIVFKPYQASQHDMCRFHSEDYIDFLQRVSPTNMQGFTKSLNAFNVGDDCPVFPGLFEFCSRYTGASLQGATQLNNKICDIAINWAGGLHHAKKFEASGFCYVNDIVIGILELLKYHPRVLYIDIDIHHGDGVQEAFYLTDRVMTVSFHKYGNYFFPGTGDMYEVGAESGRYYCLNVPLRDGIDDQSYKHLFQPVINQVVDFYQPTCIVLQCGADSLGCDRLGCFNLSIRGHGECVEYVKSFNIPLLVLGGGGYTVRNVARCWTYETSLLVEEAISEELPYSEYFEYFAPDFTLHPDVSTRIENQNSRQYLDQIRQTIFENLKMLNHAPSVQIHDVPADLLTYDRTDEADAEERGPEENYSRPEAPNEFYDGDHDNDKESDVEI
Sequence of Histone deacetylase 9 (Homo sapiens) (Q9UKV0 whole entry): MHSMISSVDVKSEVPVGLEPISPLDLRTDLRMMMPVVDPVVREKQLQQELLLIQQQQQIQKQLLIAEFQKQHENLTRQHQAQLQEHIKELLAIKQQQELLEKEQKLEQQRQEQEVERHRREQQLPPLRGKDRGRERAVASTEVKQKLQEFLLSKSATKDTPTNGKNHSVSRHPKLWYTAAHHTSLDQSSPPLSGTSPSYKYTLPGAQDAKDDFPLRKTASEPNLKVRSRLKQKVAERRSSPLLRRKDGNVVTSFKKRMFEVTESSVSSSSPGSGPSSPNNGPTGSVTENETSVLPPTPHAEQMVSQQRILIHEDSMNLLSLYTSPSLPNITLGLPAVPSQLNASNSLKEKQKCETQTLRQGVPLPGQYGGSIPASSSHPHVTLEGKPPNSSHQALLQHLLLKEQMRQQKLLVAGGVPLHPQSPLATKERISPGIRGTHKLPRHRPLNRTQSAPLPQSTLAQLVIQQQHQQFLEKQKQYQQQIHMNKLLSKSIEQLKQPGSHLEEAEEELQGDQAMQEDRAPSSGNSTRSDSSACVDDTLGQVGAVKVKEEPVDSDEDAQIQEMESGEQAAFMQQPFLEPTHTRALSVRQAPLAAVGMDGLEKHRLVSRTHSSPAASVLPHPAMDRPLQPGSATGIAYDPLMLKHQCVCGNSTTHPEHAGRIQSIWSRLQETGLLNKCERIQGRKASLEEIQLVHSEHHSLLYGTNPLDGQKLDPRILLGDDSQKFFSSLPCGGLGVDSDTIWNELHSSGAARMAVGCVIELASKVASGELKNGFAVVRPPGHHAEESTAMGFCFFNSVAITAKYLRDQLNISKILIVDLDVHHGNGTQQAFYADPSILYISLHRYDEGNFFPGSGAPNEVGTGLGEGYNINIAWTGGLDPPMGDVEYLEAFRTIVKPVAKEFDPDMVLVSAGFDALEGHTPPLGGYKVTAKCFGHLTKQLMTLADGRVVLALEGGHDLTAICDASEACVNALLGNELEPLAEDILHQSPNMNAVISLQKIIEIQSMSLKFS
Sequence of Histone deacetylase 1 (Q13547 whole entry, the tested form may be a part, canonical isoform): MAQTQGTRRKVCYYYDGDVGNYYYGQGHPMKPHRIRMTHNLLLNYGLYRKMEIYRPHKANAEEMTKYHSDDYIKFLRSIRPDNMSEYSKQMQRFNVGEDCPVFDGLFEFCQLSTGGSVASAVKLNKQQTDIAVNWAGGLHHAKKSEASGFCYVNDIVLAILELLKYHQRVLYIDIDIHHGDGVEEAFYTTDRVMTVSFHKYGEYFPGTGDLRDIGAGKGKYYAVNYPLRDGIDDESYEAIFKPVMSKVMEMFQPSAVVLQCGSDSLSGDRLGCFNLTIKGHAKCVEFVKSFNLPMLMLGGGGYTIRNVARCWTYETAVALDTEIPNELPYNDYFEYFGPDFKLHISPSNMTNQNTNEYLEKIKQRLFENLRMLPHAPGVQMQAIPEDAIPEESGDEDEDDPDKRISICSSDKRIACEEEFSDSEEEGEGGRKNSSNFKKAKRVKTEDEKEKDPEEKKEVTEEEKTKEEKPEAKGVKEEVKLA

Broadly, the Papp is a coefficient for how fast a substance crosses the barrier. Turning to `COC(=O)c1c(CCCCCCCC(=O)NO)cccc1OC`, the inhibition entry (at Histone deacetylase 1; in [4]; in series [9]) was “Active” throughout. For the same molecule, the inhibition result in series [1], in [2], in series [3], in series [5], in series [6] and in series [7] was “inactive” throughout. In addition, the Papp at 6 h, 100 µM in series [8] is 102 nm/s. The result in the series listed under Rattus norvegicus was inactive.
On to `COc1cccc(CCCCCCCC(=O)NO)c1`, for which the inhibition entry (on Histone deacetylase 1; in series [4]; in [9]) was “Active” each time. Further, the inhibition result in series [1], in series [2], in series [3], in [5], in series [6] and in series [7] was “inactive” each time. This molecule also returned an apparent permeability (Papp) at 6 h, 100 µM in series [8] of 134 nm/s. In the series filed under Rattus norvegicus, the result was inactive.

(Values after ChEMBL document CHEMBL4433221, “Novel Sustainable-by-Design HDAC Inhibitors for the Treatment of Alzheimer's Disease” (ACS Med Chem Lett, 2019).)
